Measurements reported in ChEMBL document CHEMBL1275284, “Therapeutic potential of sulindac hydroxamic acid against human pancreatic and colonic cancer cells” (Eur J Med Chem, 2010).
Activity calls are given as the source filed them. No cut-off for these calls is given here.

How the values were obtained:
MIA PaCa-2 [1] = experiment: Induction of apoptosis in human MIAPaCa2 cells assessed as DNA internucleosomal fragmentation at 200 uM after 48 hrs relative to control; format: functional, cell-based
In short: (§1)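 MIA PaCa-2 or COLO320 cells (DMEM, 10% FBS, 2.5% horse serum, 37 °C, 5% CO2) treated 48 h at 200 µM. Oligonucleosomal fragments in the cytoplasmic fraction measured, along with necrotic death, expressed relative to untreated control. Mean ± SEM, n = 3.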

[2] = Cytotoxicity against human COLO320 cells after 72 hrs by WST-1 assay; format: functional, cell-based; settings: COLO 320, 72 h
COLO 320 [3] = experiment: Induction of apoptosis in human COLO320 cells assessed as increase in caspase 3/7 activation at 200 uM after 24 hrs by spectrofluorimetry relative to control; format: functional
In short: (§2)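 Caspase 3/7 activity assayed after 24 h exposure of cells to 200 µM compound. Fluorescent signal of treated cells expressed as a ratio to that of vehicle-only untreated cells. Mean ± SEM, n = 3.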

HUVEC [4] = experiment: Cytotoxicity against HUVEC at 0.1 uM after 96 hrs by trypan blue exclusion test; format: cell-based; settings: human
HUVEC [5] = experiment: Antiangiogenic activity in HUVEC assessed as inhibition of bFGF-induced cell proliferation at 0.1 uM after 96 hrs by haemocytometry; format: functional, cell-based; settings: Homo sapiens
COLO 320 [6] = experiment: Induction of apoptosis in human COLO320 cells assessed as DNA internucleosomal fragmentation at 200 uM after 48 hrs relative to control; format: functional, cell-based; in short: as §1
MIA PaCa-2 [7] = experiment: Cytotoxicity against human MIAPaCa2 cells after 72 hrs by WST-1 assay; format: functional, cell-based; settings: MIA PaCa-2, 72 h
HUVEC [8] = experiment: Antiangiogenic activity in HUVEC assessed as inhibition of VEGF-induced cell proliferation at 0.1 uM after 96 hrs by haemocytometry; format: functional, cell-based; settings: Homo sapiens
MIA PaCa-2 [9] = experiment: Induction of apoptosis in human MIAPaCa2 cells assessed as increase in caspase 3/7 activation at 200 uM after 24 hrs by spectrofluorimetry relative to control; format: functional; in short: as §2
MIA PaCa-2 [10] = experiment: Induction of apoptosis in human MIAPaCa2 cells assessed as change in Bax to Bcl2 mRNA expression ratio at 200 uM after 24 hrs by RT-PCR assay relative to control; format: functional, cell-based
In short: (§3)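 Cells exposed 24 h to 200 µM compound. bax and bcl-2 mRNA measured by semi-quantitative RT-PCR, normalized to GAPDH mRNA, and the bax:bcl-2 ratio compared with control. Mean ± SEM, n = 3.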

COLO 320 [11] = experiment: Induction of apoptosis in human COLO320 cells assessed as increase in Bax to Bcl2 mRNA expression ratio at 200 uM after 24 hrs by RT-PCR assay relative to control; format: functional; in short: as §3

Row | SMILES | Activity (MIA PaCa-2 [1]) | IC50 [2] [µM] | fold change (FC) (COLO 320 [3]) | Activity (HUVEC [4]) | Activity (HUVEC [5]) | Activity (COLO 320 [6]) | IC50 (MIA PaCa-2 [7]) [µM] | Activity (HUVEC [8]) | fold change (FC) (MIA PaCa-2 [9]) | Activity (MIA PaCa-2 [10]) | Activity (COLO 320 [11]) [%]
1 | CC1=C(CC(=O)NO)c2cc(F)ccc2C1=Cc1ccc(S(C)(=O)=O)cc1 | inactive | 26.2 | 5 | Non-toxic | Active | inactive | 44.4 | Active | 5 |  | 
2 | CC1=C(CC(=O)O)c2cc(F)ccc2/C1=C\c1ccc([S+](C)[O-])cc1 (stereo not drawn) [SULINDAC] | inactive | > 200 |  |  |  | inactive | > 200 |  |  |  | 
3 | CC1=C(CC(=O)O)c2cc(F)ccc2/C1=C\c1ccc(S(C)(=O)=O)cc1 [EXISULIND] | inactive | > 200 |  |  | Active | inactive | > 200 | Active |  |  | 
4 | CSc1ccc(C=C2C(C)=C(CC(=O)NO)c3cc(F)ccc32)cc1 | inactive | 6 | 5 | Non-toxic | Active | inactive | 32 | Active | 5 | inactive | 130
5 | CC1=C(CC(=O)NO)c2cc(F)ccc2C1=Cc1ccc([S+](C)[O-])cc1 (stereo not drawn) | inactive | 62.5 | 5 | Non-toxic | Active | inactive | 64.1 | Active | 5 |  | 
6 | CC1(C)OC(=O)C(c2cccc(F)c2)=C1c1ccc(S(C)(=O)=O)cc1 |  | > 200 |  |  |  |  | > 200 |  |  |  | 
7 | CSc1ccc(/C=C2/C(C)=C(CC(=O)O)c3cc(F)ccc32)cc1 [SULINDAC SULFIDE] | inactive | 38.7 |  |  | Active | inactive | 146 | Active |  | inactive | 
